Measured values from PubChem BioAssay.
Some of the results follow. Values without a mark were called inactive. Active and inactive are the calls of the source.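 How the source made its calls, unless noted: active means mean activation across triplicate tests above the threshold derived from the earlier primary screen (cut at about 5.5% in these data); inactive means the rest.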

What was measured:
[1] = molecular target: Oxysterols receptor LXR-beta (Homo sapiens) (UniProt P55055); assay: LXR agonists, Gal4 luciferase reporter, confirmation, counter-screen for hcDAF-12 agonist project, cell-based, luminescence, HEK293, H. contortus campaign (AID 743027;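 active means mean percent activation of the reporter above a cutoff set as the average over tested compounds plus their standard deviation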); conditions: HEK293 Gal4-LXR tk-luc reporter, 24 h, at 6.8 µM, stronger effect = higher value, normalized: DMSO 0%, positive control 100%
Chain of Oxysterols receptor LXR-beta (Homo sapiens) (P55055 whole entry, looked up, the tested form may be a part): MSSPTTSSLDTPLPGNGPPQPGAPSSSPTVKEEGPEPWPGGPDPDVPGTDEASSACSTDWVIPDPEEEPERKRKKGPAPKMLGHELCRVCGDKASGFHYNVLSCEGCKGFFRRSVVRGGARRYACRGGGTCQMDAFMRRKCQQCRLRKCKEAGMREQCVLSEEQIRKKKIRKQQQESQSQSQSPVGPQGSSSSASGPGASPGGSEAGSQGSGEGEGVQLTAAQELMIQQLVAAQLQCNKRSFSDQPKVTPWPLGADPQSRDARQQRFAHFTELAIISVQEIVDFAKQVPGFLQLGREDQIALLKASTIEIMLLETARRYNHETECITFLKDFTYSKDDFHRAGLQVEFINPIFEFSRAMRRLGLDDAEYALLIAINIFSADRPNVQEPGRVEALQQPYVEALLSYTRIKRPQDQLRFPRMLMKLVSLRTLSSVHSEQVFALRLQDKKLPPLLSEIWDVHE
Outline: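 Assay system: HEK293 Gal4-LXR luciferase reporter cells; schedule: one-day compound treatment at 37 °C; signal: One-Glo luciferase luminescence; control set: DMSO and positive control; replicates: triplicate wells per compound; doses: 6.8 µM single dose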

[2] = test system: Nuclear hormone receptor DAF-12 (Haemonchus contortus); assay: H. contortus DAF-12 receptor agonists, confirmation, cell-based, luminescence, HEK293, lit1-tk-luc, triplicate (AID 743032); conditions: HEK293 hcDAF-12 lit1-tk-luc reporter, at 6.8 µM, stronger effect = higher value, % of Δ7-dafachronic acid response;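 further: 0% = DMSO only wells and 100% = 3 µM Δ7-dafachronic acid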

`O=C(CSC(=S)N1CCOCC1)c1ccccc1` gave an activation [1] of 1% and an activation [2] of 5.12%.

`COc1ccc(C(=O)C[n+]2ccc(C)cc2)cc1` gave an activation [1] of -0.34% and an activation [2] of 0.77%.

`CCc1ccc(NC(=O)N2CCc3ccccc3C2)cc1` was tested, and the activation [1] was 0.65% and the activation [2] was 7.24% (active).

For `NS(=O)(=O)c1ccccc1NC(=O)c1c(O)c2ccccc2[nH]c1=O`, the activation [1] was 1.36% and the activation [2] was 9.27% (active).

`Fc1ccc2nc(Nc3nc4c(s3)CCCC4)sc2c1` was tested, and the activation [1] was 1.24% and the activation [2] was 11.5% (active).

In the case of `O=[N+]([O-])c1ccc2oc(-c3cccc(O)c3)nc2c1`, the activation [1] is reported as 1.82% and the activation [2] is reported as 20% (active).

With `Cc1nc2cc(NC(=O)Nc3cccc(F)c3)ccc2n1C` the activation [1] was 1.98% and the activation [2] was 11.2% (active).

Molecule `Cc1cccc(-c2nc3ccccc3c(=O)n2NC(=O)Cc2ccc(Cl)cc2)c1` has an activation [1] of -0.04% and an activation [2] of 0.97%.

For `CN(CC(=O)Nc1cccc(F)c1)C(=O)C1CC(=O)N(CCc2ccccc2)C1` (configuration not stated), the activation [1] was -0.05% and the activation [2] was 4.2%.

With `COc1ccc(CNC(=O)c2ccc3oc(C(C)C)nc3c2)cc1` the activation [1] was 0.72% and the activation [2] was 2.54%.

For `COc1ccc(OCc2cc(C(=O)N3CCCC3)no2)c2ccccc12`, the activation [1] was 0.67% and the activation [2] was 8.88% (active).

In the case of `COc1ccccc1NC(=O)c1ccc(C)s1`, the activation [1] is reported as 0.6% and the activation [2] is reported as 8.4% (active).

Molecule `O=c1[nH]c(CCl)nc2cc(-c3ccc(Cl)cc3)sc12` has an activation [1] of 0.52% and an activation [2] of 1.27%.

`Cc1cccc(C(=O)N2CCc3c([nH]c4ccccc34)C2CC(C)C)n1` (configuration not stated) was tested, and the activation [1] was 0.01% and the activation [2] was 6.29% (active).

In the case of `O=C(O)c1ccccc1CSc1nc2ccccc2s1`, the activation [1] is reported as 0.24% and the activation [2] is reported as 9.05% (active).

`Cc1cccnc1NC(=O)Cn1c(=O)oc2ccccc21` showed an activation [1] of -0.23% and an activation [2] of 1.31%.
